Experimental data reported in ChEMBL document CHEMBL1124366, “Synthesis and biological properties of N63-carboxamides of teicoplanin antibiotics. Structure-activity relationships” (J Med Chem, 1989).
≈ marks a conversion by molar mass, not a printed value.

Key:
Assay type in all cases: functional
[1] = system: Staphylococcus epidermidis; assay: In vitro minimum inhibitory concentration against Staphylococcus epidermis ATCC 12228
[2] = system: Streptococcus pyogenes; assay: In vivo effective dose given perorally to mice infected with Streptococcus pyogenes C 203; conditions: po
Summary of the method: (§1)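 Mice (five per treatment group, five groups) infected intraperitoneally with about 10⁵ cells of Strep. pyogenes C 203, about 100× the LD50. ED50 (mg/kg) was calculated from the percentage of mice surviving at each dose on day 7.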

[3] = system: Staphylococcus haemolyticus; assay: In vitro minimum inhibitory concentration against Staphylococcus hemolyticus 602 cell line; conditions: strain 602
[4] = system: Staphylococcus aureus; assay: In vitro minimum inhibitory concentration against Staphylococcus aureus Tour
[5] = system: Streptococcus pyogenes; assay: In vitro minimum inhibitory concentration against Streptococcus pyogenes C 203
[6] = system: Streptococcus pyogenes; assay: Subcutaneously administration into mice infected with Streptococcus pyogenes C 203; conditions: sc; summary of the method: as §1
[7] = system: Enterococcus faecalis; assay: In vitro minimum inhibitory concentration against Streptococcus faecalis ATCC 7080
[8] = system: Streptococcus pneumoniae; assay: In vitro minimum inhibitory concentration against Streptococcus pneumoniae UC41

| Structure (SMILES) | MIC [1] [µg/mL] | MIC [4] [µg/mL] | MIC [5] [µg/mL] | MIC [7] [µg/mL] | MIC [8] [µg/mL] | ED50 [2] [mg/kg] | MIC [3] [µg/mL] | ED50 [6] [mg/kg] |
| --- | --- | --- | --- | --- | --- | --- | --- | --- |
| CC(=O)N[C@@H]1[C@H](O[C@@H]2c3ccc(c(Cl)c3)Oc3cc4cc(c3O[C@@H]3O[C@@H](CO)[C@@H](O)[C@H](O)[C@@H]3NC(=O)CCCCCCC(C)C)Oc3ccc(cc3Cl)C[C@H]3NC(=O)[C@H](N)c5ccc(O)c(c5)Oc5cc(O)cc(c5)[C@H](NC3=O)C(=O)N[C@H]4C(=O)N[C@H]3C(=O)N[C@@H]2C(=O)N[C@H](C(=O)N(C)C)c2cc(O)cc(O[C@H]4O[C@H](CO)[C@@H](O)[C@@H](O)[C@@H]4O)c2-c2cc3ccc2O)O[C@@H](CO)[C@@H](O)[C@@H]1O | 0.25 (≈ 0.131 µM) | 0.12 (≈ 0.0629 µM) | 0.06 (≈ 0.0315 µM) | 0.12 (≈ 0.0629 µM) | 0.06 (≈ 0.0315 µM) | 139 |  | 0.08 |
| CC(=O)N[C@@H]1[C@H](O[C@@H]2c3ccc(c(Cl)c3)Oc3cc4cc(c3O[C@@H]3O[C@@H](CO)[C@@H](O)[C@H](O)[C@@H]3NC(=O)CCCCCCC(C)C)Oc3ccc(cc3Cl)C[C@H]3NC(=O)[C@H](N)c5ccc(O)c(c5)Oc5cc(O)cc(c5)[C@H](NC3=O)C(=O)N[C@H]4C(=O)N[C@H]3C(=O)N[C@@H]2C(=O)N[C@H](C(=O)N2CCN(C)CC2)c2cc(O)cc(O[C@H]4O[C@H](CO)[C@@H](O)[C@@H](O)[C@@H]4O)c2-c2cc3ccc2O)O[C@@H](CO)[C@@H](O)[C@@H]1O | 0.12 (≈ 0.0612 µM) | 0.12 (≈ 0.0612 µM) | 0.06 (≈ 0.0306 µM) | 0.06 (≈ 0.0306 µM) | 0.12 (≈ 0.0612 µM) | 115 |  | < 0.03 |
| CC(=O)N[C@@H]1[C@H](O[C@@H]2c3ccc(c(Cl)c3)Oc3cc4cc(c3O[C@@H]3O[C@@H](CO)[C@@H](O)[C@H](O)[C@@H]3NC(=O)CCCCCCC(C)C)Oc3ccc(cc3Cl)C[C@H]3NC(=O)[C@H](N)c5ccc(O)c(c5)Oc5cc(O)cc(c5)[C@H](NC3=O)C(=O)N[C@H]4C(=O)N[C@H]3C(=O)N[C@@H]2C(=O)N[C@H](C(=O)N2CCSCC2)c2cc(O)cc(O[C@H]4O[C@H](CO)[C@@H](O)[C@@H](O)[C@@H]4O)c2-c2cc3ccc2O)O[C@@H](CO)[C@@H](O)[C@@H]1O | 0.25 (≈ 0.127 µM) | 0.12 (≈ 0.0611 µM) | 0.06 (≈ 0.0305 µM) | 0.12 (≈ 0.0611 µM) | 0.12 (≈ 0.0611 µM) | 220 |  | 0.08 |
| CC(=O)N[C@@H]1[C@H](O[C@@H]2c3ccc(c(Cl)c3)Oc3cc4cc(c3O[C@@H]3O[C@@H](CO)[C@@H](O)[C@H](O)[C@@H]3NC(=O)CCCCCCC(C)C)Oc3ccc(cc3Cl)C[C@H]3NC(=O)[C@H](N)c5ccc(O)c(c5)Oc5cc(O)cc(c5)[C@H](NC3=O)C(=O)N[C@H]4C(=O)N[C@H]3C(=O)N[C@@H]2C(=O)N[C@H](C(=O)NCCN2CCCC2)c2cc(O)cc(O[C@H]4O[C@H](CO)[C@@H](O)[C@@H](O)[C@@H]4O)c2-c2cc3ccc2O)O[C@@H](CO)[C@@H](O)[C@@H]1O | 0.12 (≈ 0.0607 µM) | 0.12 (≈ 0.0607 µM) | 0.06 (≈ 0.0304 µM) | 0.12 (≈ 0.0607 µM) | 0.12 (≈ 0.0607 µM) | 173 |  | 0.06 |
| CC(=O)N[C@@H]1[C@H](O[C@@H]2c3ccc(c(Cl)c3)Oc3cc4cc(c3O[C@@H]3O[C@@H](CO)[C@@H](O)[C@H](O)[C@@H]3NC(=O)CCCCCCC(C)C)Oc3ccc(cc3Cl)C[C@H]3NC(=O)[C@H](N)c5ccc(O)c(c5)Oc5cc(O)cc(c5)[C@H](NC3=O)C(=O)N[C@H]4C(=O)N[C@H]3C(=O)N[C@@H]2C(=O)N[C@H](C(=O)NCC(=O)O)c2cc(O)cc(O[C@H]4O[C@H](CO)[C@@H](O)[C@@H](O)[C@@H]4O)c2-c2cc3ccc2O)O[C@@H](CO)[C@@H](O)[C@@H]1O | 0.12 (≈ 0.062 µM) | 0.12 (≈ 0.062 µM) | 0.12 (≈ 0.062 µM) | 0.25 (≈ 0.129 µM) | 0.12 (≈ 0.062 µM) | > 300 |  | 0.23 |

Continued, in another order:

| MIC [1] [µg/mL] | MIC [4] [µg/mL] | MIC [5] [µg/mL] | MIC [7] [µg/mL] | MIC [8] [µg/mL] | Structure (SMILES) | ED50 [2] [mg/kg] | MIC [3] [µg/mL] | ED50 [6] [mg/kg] |
| --- | --- | --- | --- | --- | --- | --- | --- | --- |
| 0.12 (≈ 0.0594 µM) | 0.12 (≈ 0.0594 µM) | 0.06 (≈ 0.0297 µM) | 0.12 (≈ 0.0594 µM) | 0.12 (≈ 0.0594 µM) | CC(=O)N[C@@H]1[C@H](O[C@@H]2c3ccc(c(Cl)c3)Oc3cc4cc(c3O[C@@H]3O[C@@H](CO)[C@@H](O)[C@H](O)[C@@H]3NC(=O)CCCCCCC(C)C)Oc3ccc(cc3Cl)C[C@H]3NC(=O)[C@H](N)c5ccc(O)c(c5)Oc5cc(O)cc(c5)[C@H](NC3=O)C(=O)N[C@H]4C(=O)N[C@H]3C(=O)N[C@@H]2C(=O)N[C@H](C(=O)NCCCCCCCN(C)C)c2cc(O)cc(O[C@H]4O[C@H](CO)[C@@H](O)[C@@H](O)[C@@H]4O)c2-c2cc3ccc2O)O[C@@H](CO)[C@@H](O)[C@@H]1O | > 300 | 0.5 (≈ 0.248 µM) | 0.18 |
| 0.06 (≈ 0.0312 µM) | 0.12 (≈ 0.0624 µM) | 0.06 (≈ 0.0312 µM) | 0.12 (≈ 0.0624 µM) | 0.12 (≈ 0.0624 µM) | CC(=O)N[C@@H]1[C@H](O[C@@H]2c3ccc(c(Cl)c3)Oc3cc4cc(c3O[C@@H]3O[C@@H](CO)[C@@H](O)[C@H](O)[C@@H]3NC(=O)CCCCCCC(C)C)Oc3ccc(cc3Cl)C[C@H]3NC(=O)[C@H](N)c5ccc(O)c(c5)Oc5cc(O)cc(c5)[C@H](NC3=O)C(=O)N[C@H]4C(=O)N[C@H]3C(=O)N[C@@H]2C(=O)N[C@H](C(=O)NCCN)c2cc(O)cc(O[C@H]4O[C@H](CO)[C@@H](O)[C@@H](O)[C@@H]4O)c2-c2cc3ccc2O)O[C@@H](CO)[C@@H](O)[C@@H]1O | 139 | 0.12 (≈ 0.0624 µM) | 0.18 |
| 0.06 (≈ 0.0308 µM) | 0.12 (≈ 0.0615 µM) | 0.06 (≈ 0.0308 µM) | 0.12 (≈ 0.0615 µM) | 0.12 (≈ 0.0615 µM) | CCNCCNC(=O)[C@H]1NC(=O)[C@H]2NC(=O)[C@H](NC(=O)[C@@H]3NC(=O)[C@H]4NC(=O)[C@@H](Cc5ccc(c(Cl)c5)Oc5cc3cc(c5O[C@@H]3O[C@@H](CO)[C@@H](O)[C@H](O)[C@@H]3NC(=O)CCCCCCC(C)C)Oc3ccc(cc3Cl)[C@H]2O[C@@H]2O[C@@H](CO)[C@@H](O)[C@H](O)[C@@H]2NC(C)=O)NC(=O)[C@H](N)c2ccc(O)c(c2)Oc2cc(O)cc4c2)c2ccc(O)c(c2)-c2c(O[C@H]3O[C@H](CO)[C@@H](O)[C@@H](O)[C@@H]3O)cc(O)cc21 | 300 | 0.12 (≈ 0.0615 µM) | 0.18 |
| 0.12 (≈ 0.0602 µM) | 0.12 (≈ 0.0602 µM) | 0.06 (≈ 0.0301 µM) | 0.12 (≈ 0.0602 µM) | 0.12 (≈ 0.0602 µM) | CC(=O)N[C@@H]1[C@H](O[C@@H]2c3ccc(c(Cl)c3)Oc3cc4cc(c3O[C@@H]3O[C@@H](CO)[C@@H](O)[C@H](O)[C@@H]3NC(=O)CCCCCCC(C)C)Oc3ccc(cc3Cl)C[C@H]3NC(=O)[C@H](N)c5ccc(O)c(c5)Oc5cc(O)cc(c5)[C@H](NC3=O)C(=O)N[C@H]4C(=O)N[C@H]3C(=O)N[C@@H]2C(=O)N[C@H](C(=O)NCCN2CCOCC2)c2cc(O)cc(O[C@H]4O[C@H](CO)[C@@H](O)[C@@H](O)[C@@H]4O)c2-c2cc3ccc2O)O[C@@H](CO)[C@@H](O)[C@@H]1O | 300 |  | 0.08 |
| 0.06 (≈ 0.0302 µM) | 0.12 (≈ 0.0603 µM) | 0.06 (≈ 0.0302 µM) | 0.12 (≈ 0.0603 µM) | 0.06 (≈ 0.0302 µM) | CCN1CCCC1CNC(=O)[C@H]1NC(=O)[C@H]2NC(=O)[C@H](NC(=O)[C@@H]3NC(=O)[C@H]4NC(=O)[C@@H](Cc5ccc(c(Cl)c5)Oc5cc3cc(c5O[C@@H]3O[C@@H](CO)[C@@H](O)[C@H](O)[C@@H]3NC(=O)CCCCCCC(C)C)Oc3ccc(cc3Cl)[C@H]2O[C@@H]2O[C@@H](CO)[C@@H](O)[C@H](O)[C@@H]2NC(C)=O)NC(=O)[C@H](N)c2ccc(O)c(c2)Oc2cc(O)cc4c2)c2ccc(O)c(c2)-c2c(O[C@H]3O[C@H](CO)[C@@H](O)[C@@H](O)[C@@H]3O)cc(O)cc21 (some centres undefined) | 140 | 0.12 (≈ 0.0603 µM) | 0.1 |
| 0.06 (≈ 0.0303 µM) | 0.12 (≈ 0.0607 µM) | 0.06 (≈ 0.0303 µM) | 0.12 (≈ 0.0607 µM) | 0.12 (≈ 0.0607 µM) | CC(=O)N[C@@H]1[C@H](O[C@@H]2c3ccc(c(Cl)c3)Oc3cc4cc(c3O[C@@H]3O[C@@H](CO)[C@@H](O)[C@H](O)[C@@H]3NC(=O)CCCCCCC(C)C)Oc3ccc(cc3Cl)C[C@H]3NC(=O)[C@H](N)c5ccc(O)c(c5)Oc5cc(O)cc(c5)[C@H](NC3=O)C(=O)N[C@H]4C(=O)N[C@H]3C(=O)N[C@@H]2C(=O)N[C@H](C(=O)NCCCCN(C)C)c2cc(O)cc(O[C@H]4O[C@H](CO)[C@@H](O)[C@@H](O)[C@@H]4O)c2-c2cc3ccc2O)O[C@@H](CO)[C@@H](O)[C@@H]1O | 90 | 0.25 (≈ 0.126 µM) | 0.1 |
| 0.06 (≈ 0.0293 µM) | 0.25 (≈ 0.122 µM) | 0.06 (≈ 0.0293 µM) | 0.12 (≈ 0.0586 µM) | 0.06 (≈ 0.0293 µM) | CCCCN(CCCC)CCCNC(=O)[C@H]1NC(=O)[C@H]2NC(=O)[C@H](NC(=O)[C@@H]3NC(=O)[C@H]4NC(=O)[C@@H](Cc5ccc(c(Cl)c5)Oc5cc3cc(c5O[C@@H]3O[C@@H](CO)[C@@H](O)[C@H](O)[C@@H]3NC(=O)CCCCCCC(C)C)Oc3ccc(cc3Cl)[C@H]2O[C@@H]2O[C@@H](CO)[C@@H](O)[C@H](O)[C@@H]2NC(C)=O)NC(=O)[C@H](N)c2ccc(O)c(c2)Oc2cc(O)cc4c2)c2ccc(O)c(c2)-c2c(O[C@H]3O[C@H](CO)[C@@H](O)[C@@H](O)[C@@H]3O)cc(O)cc21 | 300 |  | 0.1 |
